According to ChEMBL document CHEMBL4396900, “Extending Cross Metathesis To Identify Selective HDAC Inhibitors: Synthesis, Biological Activities, and Modeling” (ACS Med Chem Lett, 2019):
Calls of active or inactive are those of the source. The calls are words filed in the database; no cut-off is given here.

Experiments:
[1] = test system: A549; test: cells; format: functional, cell-based; conditions: Homo sapiens, A549, 72 h
[2] = biological target: T1, Protein deacetylase HDAC6 (Homo sapiens) (UniProt Q9UBN7); test: Inhibition of HDAC6 in human Meso163 cells assessed as increase in histone H3 acetylation at 20 uM measured after 6 to 20 hrs by Western blot analysis; format: cell-based
T1 sequence (whole entry): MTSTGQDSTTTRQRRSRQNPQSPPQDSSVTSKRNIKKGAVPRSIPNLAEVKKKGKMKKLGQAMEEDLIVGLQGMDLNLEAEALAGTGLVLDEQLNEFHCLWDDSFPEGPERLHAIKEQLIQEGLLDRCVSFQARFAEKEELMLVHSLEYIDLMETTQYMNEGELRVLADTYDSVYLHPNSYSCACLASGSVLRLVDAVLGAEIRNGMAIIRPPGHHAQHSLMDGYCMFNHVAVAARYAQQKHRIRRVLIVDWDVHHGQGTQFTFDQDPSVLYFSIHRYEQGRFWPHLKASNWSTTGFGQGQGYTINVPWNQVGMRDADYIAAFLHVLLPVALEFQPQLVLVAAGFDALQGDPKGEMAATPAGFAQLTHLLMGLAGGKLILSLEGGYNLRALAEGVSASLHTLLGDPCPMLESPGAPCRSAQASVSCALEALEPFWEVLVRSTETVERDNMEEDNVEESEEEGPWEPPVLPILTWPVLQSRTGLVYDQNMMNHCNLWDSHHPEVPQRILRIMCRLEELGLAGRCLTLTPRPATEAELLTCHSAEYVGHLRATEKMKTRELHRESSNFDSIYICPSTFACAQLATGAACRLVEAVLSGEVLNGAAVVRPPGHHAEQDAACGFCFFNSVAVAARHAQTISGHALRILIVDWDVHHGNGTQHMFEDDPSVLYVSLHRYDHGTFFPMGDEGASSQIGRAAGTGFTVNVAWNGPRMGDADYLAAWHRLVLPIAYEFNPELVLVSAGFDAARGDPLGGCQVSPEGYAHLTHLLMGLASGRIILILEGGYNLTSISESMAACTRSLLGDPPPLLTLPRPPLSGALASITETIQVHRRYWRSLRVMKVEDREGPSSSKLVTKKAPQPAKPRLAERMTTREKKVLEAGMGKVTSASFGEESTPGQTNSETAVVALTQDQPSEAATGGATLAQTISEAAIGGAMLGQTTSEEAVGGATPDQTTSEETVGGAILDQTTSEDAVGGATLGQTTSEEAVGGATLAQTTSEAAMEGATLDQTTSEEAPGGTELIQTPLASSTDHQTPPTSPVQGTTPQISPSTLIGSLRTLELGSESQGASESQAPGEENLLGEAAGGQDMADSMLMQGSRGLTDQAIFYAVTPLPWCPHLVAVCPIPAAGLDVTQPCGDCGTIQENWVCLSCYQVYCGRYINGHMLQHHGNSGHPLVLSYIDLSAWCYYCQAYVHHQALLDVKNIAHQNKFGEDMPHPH
In short: (§1)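 Meso 163 mesothelioma and A549 lung adenocarcinoma cells exposed to agent for 6 or 20 h; histone H3 and alpha-tubulin acetylation analysed by western blot with molecular-weight markers.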

[3] = biological target: T2, Histone deacetylase 2 (Homo sapiens, UniProt Q92769); test: Inhibition of human recombinant HDAC2 using fluorogenic HDAC substrate measured after 15 mins by fluorimetry assay
[4] = biological target: T3, Histone deacetylase 4 (Homo sapiens, UniProt P56524); test: Inhibition of human recombinant HDAC4 at 10 uM using fluorogenic HDAC substrate class 2a measured after 30 mins by fluorimetry assay relative to control
[5] = biological target: T1, Protein deacetylase HDAC6 (Homo sapiens); test: Inhibition of HDAC6 in human Meso163 cells assessed as upregulation of p21 mRNA expression at 20 uM after 24 hrs by RT-Sybr green PCR analysis; format: cell-based
In short: (§2)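 Meso 163 and A549 cells treated for 24 h; E-cadherin, Sema-3F and p21 mRNA quantified by real-time PCR; means ± S.E.M. of four independent experiments.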

[6] = biological target: Histone deacetylase 8 (Homo sapiens, UniProt Q9BY41); test: Inhibition of human recombinant HDAC8 using fluorogenic HDAC substrate measured after 60 mins by fluorimetry assay
[7] = biological target: T1, Protein deacetylase HDAC6 (Homo sapiens); test: Inhibition of HDAC6 in human A549 cells assessed as increase in histone H3 acetylation at 20 uM measured after 6 to 20 hrs by Western blot analysis; format: cell-based
In short: as §1

[8] = species on record: Homo sapiens; test: Selectivity ratio of IC50 for human recombinant HDAC10 to IC50 for human recombinant HDAC6
[9] = biological target: NAD-dependent protein deacetylase sirtuin-1 (Homo sapiens) (UniProt Q96EB6); test: Inhibition of human recombinant sirtuin 1 at 10 uM using fluorogenic HDAC substrate measured after 20 mins by fluorimetry assay relative to control
[10] = species on record: Homo sapiens; test: Selectivity ratio of IC50 for human recombinant HDAC8 to IC50 for human recombinant HDAC6
[11] = biological target: Polyamine deacetylase HDAC10 (Homo sapiens) (UniProt Q969S8); test: Inhibition of human recombinant HDAC10 at 10 uM using fluorogenic HDAC substrate measured after 45 mins by fluorimetry assay relative to control
[12] = biological target: Histone deacetylase 7 (Homo sapiens, UniProt Q8WUI4); test: Inhibition of human recombinant HDAC7 using fluorogenic HDAC substrate class 2a measured after 45 mins by fluorimetry assay
[13] = biological target: T1, Protein deacetylase HDAC6 (Homo sapiens); test: Inhibition of HDAC6 in human Meso163 cells assessed as increase in alpha tubulin acetylation at 20 uM measured after 6 to 20 hrs by Western blot analysis; format: cell-based
In short: as §1

[14] = cells; format: functional, cell-based; conditions: Homo sapiens, 72 h
[15] = biological target: Histone deacetylase; format: cell-based, Homo sapiens
[16] = species on record: Homo sapiens; test: Selectivity ratio of IC50 for human recombinant HDAC1 to IC50 for human recombinant HDAC6
[17] = biological target: T3, Histone deacetylase 4; test: Inhibition of human recombinant HDAC4 using fluorogenic HDAC substrate class 2a measured after 30 mins by fluorimetry assay
[18] = biological target: T4, Histone deacetylase 1 (Homo sapiens, UniProt Q13547); test: Inhibition of human recombinant HDAC1 using fluorogenic HDAC substrate measured after 15 mins by fluorimetry assay
[19] = biological target: Histone deacetylase 8 (Homo sapiens) (UniProt Q9BY41); test: Inhibition of human recombinant HDAC8 at 10 uM using fluorogenic HDAC substrate measured after 60 mins by fluorimetry assay relative to control
[20] = biological target: NAD-dependent protein deacetylase sirtuin-3, mitochondrial (Homo sapiens) (UniProt Q9NTG7); test: Inhibition of human recombinant sirtuin 3 at 10 uM using fluoro-lysine sirtuin 2 deacetylase substrate measured after 45 mins by fluorimetry assay relative to control
[21] = biological target: T5, Histone deacetylase 5 (Homo sapiens, UniProt Q9UQL6); test: Inhibition of human recombinant HDAC5 using fluorogenic HDAC substrate class 2a measured after 30 mins by fluorimetry assay
[22] = biological target: Histone deacetylase 9 (Homo sapiens, UniProt Q9UKV0); test: Inhibition of human recombinant HDAC9 using fluorogenic HDAC substrate class 2a measured after 30 mins by fluorimetry assay
[23] = species on record: Homo sapiens; test: Selectivity ratio of IC50 for human recombinant HDAC11 to IC50 for human recombinant HDAC6
[24] = biological target: T6, Histone deacetylase 3 (Homo sapiens, UniProt O15379); test: Inhibition of human recombinant HDAC3 at 10 uM using fluorogenic HDAC substrate measured after 10 mins by fluorimetry assay relative to control
[25] = species on record: Homo sapiens; test: Selectivity ratio of IC50 for human recombinant HDAC3 to IC50 for human recombinant HDAC6
[26] = biological target: T5, Histone deacetylase 5; test: Inhibition of human recombinant HDAC5 at 10 uM using fluorogenic HDAC substrate class 2a measured after 30 mins by fluorimetry assay relative to control
[27] = biological target: T2, Histone deacetylase 2; test: Inhibition of human recombinant HDAC2 at 10 uM using fluorogenic HDAC substrate measured after 15 mins by fluorimetry assay relative to control
[28] = biological target: T6, Histone deacetylase 3
[29] = biological target: Histone deacetylase 11 (Homo sapiens, UniProt Q96DB2); test: Inhibition of human recombinant HDAC11 using fluorogenic HDAC substrate class 2a measured after 30 mins by fluorimetry assay
[30] = cells; format: functional, cell-based; conditions: Homo sapiens, 72 h; remark: listed apart in the source
[31] = biological target: T4, Histone deacetylase 1; test: Inhibition of human recombinant HDAC1 at 10 uM using fluorogenic HDAC substrate measured after 15 mins by fluorimetry assay relative to control
[32] = species on record: Homo sapiens; test: Selectivity ratio of IC50 for human recombinant HDAC2 to IC50 for human recombinant HDAC6
[33] = biological target: T1, Protein deacetylase HDAC6 (Homo sapiens); test: Inhibition of HDAC6 in human A549 cells assessed as upregulation of E-cadherin mRNA expression at 20 uM after 24 hrs by RT-Sybr green PCR analysis; format: cell-based
In short: as §2

[34] = biological target: T1, Protein deacetylase HDAC6 (Homo sapiens); test: Inhibition of HDAC6 in human A549 cells assessed as increase in alpha tubulin acetylation at 20 uM measured after 6 to 20 hrs by Western blot analysis; format: cell-based
In short: as §1

[35] = biological target: T1, Protein deacetylase HDAC6 (Homo sapiens); test: Inhibition of HDAC6 in human Meso163 cells assessed as upregulation of E-cadherin mRNA expression at 20 uM after 24 hrs by RT-Sybr green PCR analysis; format: cell-based
In short: as §2

[36] = cells; format: functional, cell-based; conditions: Homo sapiens, 72 h; remark: listed apart in the source
[37] = biological target: Protein deacetylase HDAC6 (Homo sapiens, UniProt Q9UBN7); test: Inhibition of human recombinant HDAC6 using fluorogenic HDAC substrate measured after 30 mins by fluorimetry assay
[38] = biological target: T1, Protein deacetylase HDAC6 (Homo sapiens); test: Inhibition of HDAC6 in human Meso163 cells assessed as upregulation of semaphorin 3F mRNA expression at 20 uM after 24 hrs by RT-Sybr green PCR analysis; format: cell-based
In short: as §2

[39] = biological target: T1, Protein deacetylase HDAC6 (Homo sapiens); test: Inhibition of human recombinant HDAC6 at 10 uM using fluorogenic HDAC substrate measured after 30 mins by fluorimetry assay relative to control
[40] = biological target: Polyamine deacetylase HDAC10 (Homo sapiens, UniProt Q969S8); test: Inhibition of human recombinant HDAC10 using fluorogenic HDAC substrate measured after 45 mins by fluorimetry assay
[41] = biological target: Histone deacetylase 11 (Homo sapiens) (UniProt Q96DB2); test: Inhibition of human recombinant HDAC11 at 10 uM using fluorogenic HDAC substrate class 2a measured after 30 mins by fluorimetry assay relative to control
[42] = biological target: T1, Protein deacetylase HDAC6 (Homo sapiens); test: Inhibition of HDAC6 in human A549 cells assessed as upregulation of p21 mRNA expression at 20 uM after 24 hrs by RT-Sybr green PCR analysis; format: cell-based
In short: as §2

[43] = biological target: T1, Protein deacetylase HDAC6 (Homo sapiens); test: Inhibition of HDAC6 in human A549 cells assessed as upregulation of semaphorin 3F mRNA expression at 20 uM after 24 hrs by RT-Sybr green PCR analysis; format: cell-based
In short: as §2

[44] = biological target: NAD-dependent protein deacetylase sirtuin-2 (Homo sapiens, UniProt Q8IXJ6); test: Inhibition of human recombinant sirtuin 2 using fluoro-lysine sirtuin 2 deacetylase substrate measured after 60 mins by fluorimetry assay

T2 sequence (Q92769 whole entry): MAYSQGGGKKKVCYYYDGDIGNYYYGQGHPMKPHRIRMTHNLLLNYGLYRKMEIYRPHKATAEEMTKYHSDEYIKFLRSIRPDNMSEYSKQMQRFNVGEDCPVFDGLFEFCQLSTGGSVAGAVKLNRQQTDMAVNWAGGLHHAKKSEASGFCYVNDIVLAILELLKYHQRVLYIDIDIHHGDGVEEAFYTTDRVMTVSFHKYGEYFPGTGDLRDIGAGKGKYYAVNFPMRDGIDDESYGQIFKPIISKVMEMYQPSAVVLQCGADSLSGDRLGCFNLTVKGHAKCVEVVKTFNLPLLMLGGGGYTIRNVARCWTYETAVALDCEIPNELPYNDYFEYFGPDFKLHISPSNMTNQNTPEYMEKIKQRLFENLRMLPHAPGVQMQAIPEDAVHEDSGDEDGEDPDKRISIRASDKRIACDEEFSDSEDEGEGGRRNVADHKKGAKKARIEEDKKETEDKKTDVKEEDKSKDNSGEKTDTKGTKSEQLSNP
T4 sequence (Q13547 whole entry): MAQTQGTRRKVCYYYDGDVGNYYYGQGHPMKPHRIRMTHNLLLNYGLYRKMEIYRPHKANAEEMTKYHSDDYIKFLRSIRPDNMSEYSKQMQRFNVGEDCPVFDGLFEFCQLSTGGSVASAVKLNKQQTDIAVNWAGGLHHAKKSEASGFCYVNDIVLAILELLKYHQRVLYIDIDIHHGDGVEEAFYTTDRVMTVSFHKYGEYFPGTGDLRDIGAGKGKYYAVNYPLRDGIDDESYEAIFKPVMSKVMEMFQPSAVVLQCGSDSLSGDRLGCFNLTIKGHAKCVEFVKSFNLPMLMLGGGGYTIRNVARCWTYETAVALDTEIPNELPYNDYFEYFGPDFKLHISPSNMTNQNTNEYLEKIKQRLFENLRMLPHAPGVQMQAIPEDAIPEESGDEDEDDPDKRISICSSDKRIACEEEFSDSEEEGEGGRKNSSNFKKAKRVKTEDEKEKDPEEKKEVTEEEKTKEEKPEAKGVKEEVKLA
T5 sequence (Q9UQL6 whole entry): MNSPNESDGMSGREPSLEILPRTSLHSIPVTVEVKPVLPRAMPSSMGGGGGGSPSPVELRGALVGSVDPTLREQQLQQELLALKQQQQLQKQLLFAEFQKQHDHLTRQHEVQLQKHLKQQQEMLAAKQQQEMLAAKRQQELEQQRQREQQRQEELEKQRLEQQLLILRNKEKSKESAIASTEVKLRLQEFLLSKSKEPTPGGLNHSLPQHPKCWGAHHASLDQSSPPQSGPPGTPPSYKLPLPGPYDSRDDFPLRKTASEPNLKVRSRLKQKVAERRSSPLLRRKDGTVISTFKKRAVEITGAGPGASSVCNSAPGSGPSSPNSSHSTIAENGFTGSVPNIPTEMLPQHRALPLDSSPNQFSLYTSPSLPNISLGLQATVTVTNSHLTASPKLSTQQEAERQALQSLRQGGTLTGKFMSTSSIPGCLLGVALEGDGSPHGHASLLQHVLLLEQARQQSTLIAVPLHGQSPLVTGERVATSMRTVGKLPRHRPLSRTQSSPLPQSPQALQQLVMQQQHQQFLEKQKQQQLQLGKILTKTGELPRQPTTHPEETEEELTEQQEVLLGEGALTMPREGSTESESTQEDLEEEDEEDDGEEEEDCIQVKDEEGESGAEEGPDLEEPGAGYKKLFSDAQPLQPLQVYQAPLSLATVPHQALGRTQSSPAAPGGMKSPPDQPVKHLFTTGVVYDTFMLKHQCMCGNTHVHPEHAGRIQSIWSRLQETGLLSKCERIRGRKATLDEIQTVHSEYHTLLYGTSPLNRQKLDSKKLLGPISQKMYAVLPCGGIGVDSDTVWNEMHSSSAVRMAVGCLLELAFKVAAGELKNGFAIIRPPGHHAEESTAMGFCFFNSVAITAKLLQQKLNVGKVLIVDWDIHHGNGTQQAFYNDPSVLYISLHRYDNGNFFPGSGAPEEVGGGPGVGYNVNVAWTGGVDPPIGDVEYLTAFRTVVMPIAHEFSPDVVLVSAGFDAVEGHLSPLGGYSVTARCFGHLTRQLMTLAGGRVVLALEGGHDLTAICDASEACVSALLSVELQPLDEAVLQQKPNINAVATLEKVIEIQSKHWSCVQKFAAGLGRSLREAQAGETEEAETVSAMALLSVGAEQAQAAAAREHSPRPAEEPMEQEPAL
T3 sequence (P56524 whole entry): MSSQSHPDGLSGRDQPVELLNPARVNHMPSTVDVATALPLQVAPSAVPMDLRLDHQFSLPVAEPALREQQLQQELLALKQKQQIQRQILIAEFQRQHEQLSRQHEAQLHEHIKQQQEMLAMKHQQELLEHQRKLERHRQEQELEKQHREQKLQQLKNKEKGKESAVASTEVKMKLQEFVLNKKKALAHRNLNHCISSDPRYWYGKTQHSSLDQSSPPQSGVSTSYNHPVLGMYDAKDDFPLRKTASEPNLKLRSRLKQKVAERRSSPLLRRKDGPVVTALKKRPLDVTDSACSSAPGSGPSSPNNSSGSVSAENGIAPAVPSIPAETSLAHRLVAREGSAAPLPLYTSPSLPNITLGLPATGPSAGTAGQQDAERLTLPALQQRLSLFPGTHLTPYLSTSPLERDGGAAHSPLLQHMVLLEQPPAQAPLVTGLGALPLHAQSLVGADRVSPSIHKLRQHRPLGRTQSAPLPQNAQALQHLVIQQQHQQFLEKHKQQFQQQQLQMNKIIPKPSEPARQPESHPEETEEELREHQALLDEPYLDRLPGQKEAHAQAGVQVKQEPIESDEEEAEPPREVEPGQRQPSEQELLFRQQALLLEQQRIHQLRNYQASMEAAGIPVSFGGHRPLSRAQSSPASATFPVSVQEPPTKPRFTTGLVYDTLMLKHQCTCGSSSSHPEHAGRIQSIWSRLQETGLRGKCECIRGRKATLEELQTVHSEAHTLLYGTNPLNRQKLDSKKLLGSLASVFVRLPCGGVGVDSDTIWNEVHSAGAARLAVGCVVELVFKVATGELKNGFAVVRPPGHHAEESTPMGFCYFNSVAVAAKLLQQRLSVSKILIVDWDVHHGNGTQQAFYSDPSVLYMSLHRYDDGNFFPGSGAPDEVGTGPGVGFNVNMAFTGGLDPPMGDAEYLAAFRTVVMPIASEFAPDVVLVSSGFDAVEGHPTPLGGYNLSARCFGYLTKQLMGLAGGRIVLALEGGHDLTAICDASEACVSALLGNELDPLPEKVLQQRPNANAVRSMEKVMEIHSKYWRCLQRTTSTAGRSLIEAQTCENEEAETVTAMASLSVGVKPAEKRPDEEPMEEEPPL
T6 sequence (O15379 whole entry): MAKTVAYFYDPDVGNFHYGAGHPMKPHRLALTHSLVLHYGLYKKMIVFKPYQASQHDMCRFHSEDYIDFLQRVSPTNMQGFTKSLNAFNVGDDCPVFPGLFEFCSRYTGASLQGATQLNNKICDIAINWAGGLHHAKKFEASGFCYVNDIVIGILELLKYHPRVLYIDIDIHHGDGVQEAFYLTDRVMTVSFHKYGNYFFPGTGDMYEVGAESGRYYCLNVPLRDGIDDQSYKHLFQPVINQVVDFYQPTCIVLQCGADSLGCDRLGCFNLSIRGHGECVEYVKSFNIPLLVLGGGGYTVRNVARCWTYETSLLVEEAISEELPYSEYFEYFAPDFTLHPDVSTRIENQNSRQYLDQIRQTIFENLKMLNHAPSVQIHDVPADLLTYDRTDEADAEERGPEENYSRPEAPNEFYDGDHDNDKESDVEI
Chain of NAD-dependent protein deacetylase sirtuin-3, mitochondrial (Homo sapiens) (Q9NTG7 whole entry): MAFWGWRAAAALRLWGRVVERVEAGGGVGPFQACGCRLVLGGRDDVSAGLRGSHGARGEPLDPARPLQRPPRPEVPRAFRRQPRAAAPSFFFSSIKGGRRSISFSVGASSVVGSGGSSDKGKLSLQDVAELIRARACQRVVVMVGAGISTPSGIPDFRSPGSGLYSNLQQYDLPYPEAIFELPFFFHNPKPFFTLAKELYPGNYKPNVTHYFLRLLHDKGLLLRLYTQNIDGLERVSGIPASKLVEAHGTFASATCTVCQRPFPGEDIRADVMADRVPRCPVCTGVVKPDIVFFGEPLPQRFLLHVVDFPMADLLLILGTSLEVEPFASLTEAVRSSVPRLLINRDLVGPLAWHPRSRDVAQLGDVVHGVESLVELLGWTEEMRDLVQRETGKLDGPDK
Chain of Polyamine deacetylase HDAC10 (Q969S8 whole entry): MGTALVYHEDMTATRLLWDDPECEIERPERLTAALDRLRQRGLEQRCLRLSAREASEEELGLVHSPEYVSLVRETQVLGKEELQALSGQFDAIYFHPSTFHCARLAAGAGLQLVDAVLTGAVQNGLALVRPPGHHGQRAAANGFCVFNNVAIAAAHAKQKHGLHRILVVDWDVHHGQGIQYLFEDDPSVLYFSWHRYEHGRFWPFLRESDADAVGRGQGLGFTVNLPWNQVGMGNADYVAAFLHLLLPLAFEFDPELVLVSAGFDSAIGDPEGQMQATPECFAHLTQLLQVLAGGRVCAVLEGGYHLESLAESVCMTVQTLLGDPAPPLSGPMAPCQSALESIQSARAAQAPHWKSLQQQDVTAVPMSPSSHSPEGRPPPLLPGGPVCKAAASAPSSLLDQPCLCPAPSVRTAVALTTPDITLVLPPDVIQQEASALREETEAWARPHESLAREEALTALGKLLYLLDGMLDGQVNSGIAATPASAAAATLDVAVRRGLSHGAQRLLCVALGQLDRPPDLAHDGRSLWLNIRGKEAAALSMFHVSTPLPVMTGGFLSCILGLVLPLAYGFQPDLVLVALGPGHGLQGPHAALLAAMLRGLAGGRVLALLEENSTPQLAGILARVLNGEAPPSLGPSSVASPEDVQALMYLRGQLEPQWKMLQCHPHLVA
Chain of Polyamine deacetylase HDAC10 (Homo sapiens) (Q969S8 whole entry): as above

COC(=O)c1ccc2ccccc2c1OCCCCCCCC(=O)NO
IC50 [1]: 62.4 µM | Activity [2]: Active | IC50 [3]: 3.4 µM | inhibition [4]: -4.8% | Activity [5]: Active | IC50 [6]: 1.6 µM | Activity [7]: Active | Ratio IC50 [8]: 17 to 37 | inhibition [9]: -2.6% | Ratio IC50 [10]: 17 to 37 | inhibition [11]: 82.3% | IC50 [12]: Not Active | Activity [13]: Active | IC50 [14]: 15.9 µM | EC50 [15]: 7.84 µM | Ratio IC50 [16]: 17 to 37 | IC50 [17]: Not Active | IC50 [18]: 3.5 µM | inhibition [19]: 93.1% | inhibition [20]: -8.2% | IC50 [21]: Not Active | IC50 [22]: Not Active | Ratio IC50 [23]: 17 to 37 | inhibition [24]: 87.9% | Ratio IC50 [25]: 10 | inhibition [26]: 2.8% | inhibition [27]: 67.1% | IC50 [28]: 1 µM | IC50 [29]: 6.6 µM | IC50 [30]: 15.7 µM | inhibition [31]: 84.7% | Ratio IC50 [32]: 17 to 37 | Activity [33]: Active | Activity [34]: Active | Activity [35]: Active | IC50 [36]: 15.6 µM | IC50 [37]: 0.095 µM | Activity [38]: Active | inhibition [39]: 104% | IC50 [40]: 1.6 µM | inhibition [41]: 57.2% | Activity [42]: Active | Activity [43]: Active

Cc1ccc(C(=O)Nc2ccc(S(=O)(=O)O)c3cc(S(=O)(=O)O)cc(S(=O)(=O)O)c23)cc1NC(=O)c1cccc(NC(=O)Nc2cccc(C(=O)Nc3cc(C(=O)Nc4ccc(S(=O)(=O)O)c5cc(S(=O)(=O)O)cc(S(=O)(=O)O)c45)ccc3C)c2)c1 [SURAMIN]
IC50 [44]: 17 µM

CC(=O)Nc1ccc(C(=O)Nc2ccccc2N)cc1 [TACEDINALINE]
IC50 [1]: 16 µM | IC50 [14]: 15.8 µM | IC50 [30]: 3.9 µM | IC50 [36]: 7.83 µM

COC(=O)c1ccc2ccccc2c1OCCCCCCCC(=O)Nc1ccccc1N
EC50 [15]: 8.14 µM
